For orientation: MIC means the lowest concentration that inhibits growth of the organism.

Assay [1] concerns Streptococcus mutans. Nature of the assay: Antibacterial activity against Streptococcus mutans ATCC 25175 assessed as reduction in microbial growth after 24 hrs by agar well diffusion assay. Conditions: ATCC 25175, 24 h. The assay is classed as functional. (Agar diffusion results depend on both activity and mobility in agar.)
The subject of assay [2] is Enterococcus hirae. Nature of the assay: Antibacterial activity against Enterococcus hirae ATCC 8043 assessed as reduction in microbial growth at 0.06 to 133 ug/ml after 24 hrs by agar well diffusion assay. In kind it is functional, organism-based. Put shortly:
(§1)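 Modified literature MIC protocol against ATCC pathogens. Antibiotics served as positive control and sterile water with DMSO (<5%) as negative control. For the related well-diffusion work, test samples were dissolved in sterile water with DMSO (<5%). MIC given in μg/mL.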

Assay [3] relates to Bacillus subtilis. Nature of the assay: Antibacterial activity against Bacillus subtilis ATCC 6633 assessed as reduction in microbial growth after 24 hrs by agar well diffusion assay. In kind it is functional. The note with it: ATCC 6633, 24 h.
Assay [4] concerns Staphylococcus epidermidis. Nature of the assay: Antibacterial activity against Staphylococcus epidermidis ATCC 14990 assessed as reduction in microbial growth at 0.06 to 133 ug/ml after 24 hrs by agar well diffusion assay. In kind it is functional, organism-based. Put shortly:
as §1

Assay [5] has as its system Staphylococcus aureus. Nature of the assay: Antibacterial activity against Staphylococcus aureus ATCC 12600 assessed as reduction in microbial growth after 24 hrs by agar well diffusion assay. Conditions: ATCC 12600, 24 h. In kind it is functional.
Assay [6] has as its system Staphylococcus epidermidis. Nature of the assay: Antibacterial activity against Staphylococcus epidermidis ATCC 14990 assessed as reduction in microbial growth after 24 hrs by agar well diffusion assay. In kind it is functional. Conditions: ATCC 14990, 24 h.
For assay [7], the system named is Streptococcus mutans. Nature of the assay: Antibacterial activity against Streptococcus mutans ATCC 25175 assessed as reduction in microbial growth at 0.06 to 133 ug/ml after 24 hrs by agar well diffusion assay. The assay is classed as functional, organism-based.
Assay [8] relates to Staphylococcus aureus. Nature of the assay: Antibacterial activity against Staphylococcus aureus ATCC 12600 assessed as reduction in microbial growth at 0.06 to 133 ug/ml after 24 hrs by agar well diffusion assay. In kind it is functional, organism-based. In short, it runs like this: as §1
Assay [9] deals with Bacillus subtilis. Nature of the assay: Antibacterial activity against Bacillus subtilis ATCC 6633 assessed as reduction in microbial growth at 0.06 to 133 ug/ml after 24 hrs by agar well diffusion assay. In kind it is functional, organism-based. Put shortly:
as §1

The test system of assay [10] is Enterococcus hirae. Nature of the assay: Antibacterial activity against Enterococcus hirae ATCC 8043 assessed as reduction in microbial growth after 24 hrs by agar well diffusion assay. The note with it: ATCC 8043, 24 h. In kind it is functional.

Each structure is given as a SMILES string. Calls of active or inactive are those of the source. The calls are words filed in the database; no cut-off is given here.

For `CCCCCCC1=C(O)C(=O)C(CCCCC)=C(C2=C(CCCCC)C(=O)C(O)=C(CCCCCC)C2=O)C1=O`, the MIC in the assay on Streptococcus mutans [1], with Bacillus subtilis [3] and in the assay on Staphylococcus aureus [5] was 133 µg/mL in each case. Besides, the outcome (with Enterococcus hirae [2]; in assay [4]) was inactive.

`Oc1ccc2nc3ccccc3nc2c1`: the outcome in the assay with Enterococcus hirae [2], in the assay with Streptococcus mutans [7], with Staphylococcus aureus [8] and in the assay on Bacillus subtilis [9] was inactive. Besides, the MIC in assay [6] amounted to 33.4 µg/mL.

Take `CC1(C)S[C@@H]2[C@H](NC(=O)Cc3ccccc3)C(=O)N2[C@H]1C(=O)O` [PENICILLIN G]: the results for the MIC (in the assay with Streptococcus mutans [1]; in [6]; with Staphylococcus aureus [5]) were 1.1 µg/mL, 0.52 µg/mL and 0.26 µg/mL, respectively.

For `CCCCCCCC1=CC(O)(C(=O)CCCCCC)OC1=O` (stereo not given), the MIC in the assay with Enterococcus hirae [10] came out at 66.7 µg/mL; in the assay with Streptococcus mutans [1], 133 µg/mL; in assay [6], 33.4 µg/mL; in the assay with Bacillus subtilis [3] it was 33.4 µg/mL; with Staphylococcus aureus [5] it was 16.7 µg/mL.

For `CN[C@H](CC(C)C)C(=O)N[C@H]1C(=O)N[C@@H](CC(N)=O)C(=O)N[C@H]2C(=O)N[C@H]3C(=O)N[C@H](C(=O)N[C@H](C(=O)O)c4cc(O)cc(O)c4-c4cc3ccc4O)[C@H](O)c3ccc(c(Cl)c3)Oc3cc2cc(c3O[C@@H]2O[C@H](CO)[C@@H](O)[C@H](O)[C@H]2O[C@H]2C[C@](C)(N)[C@H](O)[C@H](C)O2)Oc2ccc(cc2Cl)[C@H]1O` [VANCOMYCIN], in the assay on Bacillus subtilis [3], the MIC amounted to 1.1 µg/mL.

Regarding `CCCCCCC1=C(O)C(=O)C(CCCCC)=C(c2c(CCCCC)cc(O)c(CCCCCC)c2O)C1=O`, the MIC in the assay on Streptococcus mutans [1] was 133 µg/mL. The result (in the assay with Enterococcus hirae [2]; in assay [4]; in the assay on Staphylococcus aureus [8]) was inactive.

`CCCCCCc1c(O)cc(CCCCC)cc1O` [RESORSTATIN]: the MIC turned out to be 4.2 µg/mL in the assay on Enterococcus hirae [10]; 4.2 µg/mL in the assay with Streptococcus mutans [1]; 4.2 µg/mL in assay [6]; 8.4 µg/mL in the assay with Bacillus subtilis [3]; 4.2 µg/mL in the assay on Staphylococcus aureus [5].

`CC1(C)S[C@@H]2[C@H](NC(=O)[C@H](N)c3ccccc3)C(=O)N2[C@H]1C(=O)O` [AMPICILLIN]: in the assay on Enterococcus hirae [10], the MIC came out at 1.1 µg/mL.

As to `CCCCCCC1=C(O)C(=O)C(CCCCC)=CC1=O`, the MIC with Enterococcus hirae [10] worked out at 133 µg/mL; in the assay on Streptococcus mutans [1] it was 66.7 µg/mL; with Bacillus subtilis [3], 33.4 µg/mL. Moreover, the outcome (in [4]; in the assay on Staphylococcus aureus [8]; in the assay with Bacillus subtilis [9]) was inactive.

As for `CCCCCCCc1cc(O)c(CCCCCC)c(O)c1`, the MIC is 33.4 µg/mL in the assay with Enterococcus hirae [10]; 33.4 µg/mL in the assay with Streptococcus mutans [1]; 8.3 µg/mL in assay [6]; 66.7 µg/mL in the assay on Bacillus subtilis [3]; 1.1 µg/mL in the assay with Staphylococcus aureus [5].

As for `CCCCCCC(=O)C1(O)C=C(CCCCC)C(=O)O1` (stereo not given), the MIC with Enterococcus hirae [10] amounted to 133 µg/mL; in the assay on Streptococcus mutans [1] it was 133 µg/mL; in assay [6] it was 66.7 µg/mL; with Bacillus subtilis [3], 66.7 µg/mL; in the assay with Staphylococcus aureus [5], 33.4 µg/mL.

With `CCCCCCCC1=CC(=O)C(CCCCCC)=C(O)C1=O`, the MIC with Streptococcus mutans [1] and in the assay with Staphylococcus aureus [5] was 133 µg/mL in each case. Moreover, the outcome (in the assay with Enterococcus hirae [2]; in [4]; in the assay with Bacillus subtilis [9]) was inactive.

(Values after ChEMBL document CHEMBL4602672, “Isolation, Identification, and Decomposition of Antibacterial Dialkylresorcinols from a Chinese Pseudomonas aurantiaca Strain” (2020).)
